Series [1] concerns the target T1, Bombesin receptor subtype-3 (Homo sapiens, UniProt P32247).
T1 sequence (P32247 whole entry): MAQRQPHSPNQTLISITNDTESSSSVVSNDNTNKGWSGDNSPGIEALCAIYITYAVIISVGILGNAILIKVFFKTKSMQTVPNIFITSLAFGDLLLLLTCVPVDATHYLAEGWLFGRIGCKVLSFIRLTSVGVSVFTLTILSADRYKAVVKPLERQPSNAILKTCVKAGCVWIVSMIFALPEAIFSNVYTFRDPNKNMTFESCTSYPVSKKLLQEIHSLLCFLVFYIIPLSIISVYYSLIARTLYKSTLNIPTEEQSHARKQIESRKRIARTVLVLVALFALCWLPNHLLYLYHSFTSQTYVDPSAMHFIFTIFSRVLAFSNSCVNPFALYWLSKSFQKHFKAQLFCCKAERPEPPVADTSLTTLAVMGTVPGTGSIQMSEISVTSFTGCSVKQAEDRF
Briefly: Agonist activity at human BRS3 expressed in CHO-K1 cells by IP-One HTRF assay. In kind it is cell-based.

The target of series [2] is T2, Bombesin receptor subtype-3 (Mus musculus, UniProt O54798).
T2 sequence (O54798 whole entry): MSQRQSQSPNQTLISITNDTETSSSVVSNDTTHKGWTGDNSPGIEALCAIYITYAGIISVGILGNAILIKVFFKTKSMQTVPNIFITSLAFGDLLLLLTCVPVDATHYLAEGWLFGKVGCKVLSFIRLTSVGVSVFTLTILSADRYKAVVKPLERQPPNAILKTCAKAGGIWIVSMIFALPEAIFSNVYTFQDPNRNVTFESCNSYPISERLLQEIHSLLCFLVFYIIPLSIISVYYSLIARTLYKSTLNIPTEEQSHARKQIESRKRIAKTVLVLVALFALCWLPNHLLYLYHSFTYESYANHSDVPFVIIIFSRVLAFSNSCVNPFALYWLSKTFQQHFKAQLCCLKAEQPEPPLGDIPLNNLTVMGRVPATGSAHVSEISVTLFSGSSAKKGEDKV
Kind of series: Agonist activity at mouse BRS3 expressed in CHO-K1 cells by IP-One HTRF assay. In kind it is cell-based.

Series [3] in a line: Cmax in mouse at 30 mg/kg, po. The format is ADME, organism-based. Also on record: dose 30 mg/kg, route oral. The settings on record: in vivo.
The subject of series [4] is Mus musculus. Kind of series: Cmax in mouse assessed as 3-[2-[(5R)-5-(carboxymethyl)-8-(trifluoromethyl)-1,2,3,5-tetrahydropyrido[2,3-e][1,4]diazepin-4-yl]-2-oxoethyl]benzoic acid inactive metabolite at 30 mg/kg, po. In kind it is ADME, organism-based. More on the design: dose 30 mg/kg, route oral. The settings on record: in vivo. Summed up:
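Mice acclimated 7–11 days with free access to chow and tap water, then given the ester parent orally at 30 mg/kg as a suspension in 0.5 (w/v)% methyl cellulose 400. Plasma was stored at −20 °C. The carboxylic acid metabolite was quantified in plasma by LC–MS/MS. Cmax is the average of 2 or 3 mice.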

Series [5] relates to Mus musculus. Briefly: Drug metabolism in mouse assessed as ratio of compound to 3-[2-[(5R)-5-(carboxymethyl)-8-(trifluoromethyl)-1,2,3,5-tetrahydropyrido[2,3-e][1,4]diazepin-4-yl]-2-oxoethyl]benzoic acid inactive metabolites at 30 mg/kg, po. The format is ADME, organism-based. The settings on record: in vivo. Also on record: dose 30 mg/kg, route oral.
In series [6] the test system is Mus musculus. Briefly: Cmax in mouse assessed as 2-[(5R)-4-[2-(3-hydroxyphenyl)acetyl]-8-(trifluoromethyl)-1,2,3,5-tetrahydropyrido[2,3-e][1,4]diazepin-5-yl]acetic acid inactive metabolite at 30 mg/kg, po. As to conditions: in vivo. In kind it is ADME, organism-based. Also on record: dose 30 mg/kg, route oral.
Series [7] relates to Mus musculus. Kind of series: Drug metabolism in mouse assessed as ratio of compound to 2-[(5R)-4-[2-(3-hydroxyphenyl)acetyl]-8-(trifluoromethyl)-1,2,3,5-tetrahydropyrido[2,3-e][1,4]diazepin-5-yl]acetic acid at 30 mg/kg, po. In kind it is ADME, organism-based. Also on record: dose 30 mg/kg, route oral. As to conditions: in vivo.
A short description of series [8]: Solubility of the compound in JP2. The format is physicochemical.
Series [9] can be described thus: Fraction unbound in mouse plasma. The format is ADME, cell-free. Summed up:
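Unbound fraction measured in mouse plasma.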

Series [10] concerns Mus musculus. Kind of series: (§1) AUC in mouse at 30 mg/kg, po. In kind it is ADME, organism-based, Plasma. Also on record: dose 30 mg/kg, route oral. The settings on record: in vivo, BLD = below limit of detection.
Series [11] relates to Mus musculus. Kind of series: (§2) Half life in mouse at 30 mg/kg, po. The settings on record: in vivo, BLD = below limit of detection. In kind it is ADME, organism-based. More on the design: dose 30 mg/kg, route oral.
The test system of series [12] is Mus musculus. Briefly: Antiobesity activity in po dosed C57BL/6N mouse assessed as anorectic effect. The format is functional, organism-based. The gist of the method: (§3)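 Male C57BL/6N mice, 7 weeks old, were fasted 16 h, housed singly and habituated 1 h. They then received a single oral dose (1, 3, 10, 30 mg/kg) or vehicle (0.5% methylcellulose). Chow was given 1 h later and cumulative intake over 6 h was recorded. n = 4–5; Dunnett's test versus vehicle.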

In series [13] the test system is Mus musculus. Kind of series: Antiobesity activity in C57BL/6N mouse assessed as reduction in food intake at 30 mg/kg, po single dose. In kind it is functional. The gist of the method: as §3
Series [14] has as its system Canis familiaris. Briefly: Cardiotoxicity in beagle dog assessed as heart rate at 3 mg/kg/3 ml, iv for 30 mins. In kind it is toxicity, organism-based, Canis lupus familiaris. More on the design: route intravenous. As to conditions: in vivo, 0.5 h. The gist of the method:
(§4)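 Dogs were anaesthetized with halothane (0.5–1.5% end-tidal) after iv thiopental 30 mg/kg. Compound was dispersed at 1 mg/mL in 20% hydroxypropyl-β-cyclodextrin and infused into the femoral vein at 3 mg/kg/3 mL over 30 min. Femoral artery HR and mean BP were recorded for 60 min, normalized to the 0-min value; n = 2.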

Series [15] deals with Canis familiaris. Kind of series: Cardiotoxicity in beagle dog assessed as blood pressure at 3 mg/kg/3 ml, iv for 30 mins. The format is toxicity, organism-based, Canis lupus familiaris. More on the design: route intravenous. As to conditions: in vivo, 0.5 h. Summed up: as §4
Series [16] in a line: Tmax in mouse at 30 mg/kg, po. Also on record: dose 30 mg/kg, route oral. The format is ADME, organism-based. As to conditions: in vivo.
Series [17] is described as follows: as §1. In kind it is ADME, organism-based, Plasma. More on the design: dose 30 mg/kg, route oral. The settings on record: plasma.
Series [18] in a line: as §2. In kind it is ADME, organism-based. Also on record: dose 30 mg/kg, route oral. As to conditions: in vivo.
Series [19] relates to Mus musculus. Briefly: Tmax in mouse assessed as 2-[(5R)-4-[2-(3-hydroxyphenyl)acetyl]-8-(trifluoromethyl)-1,2,3,5-tetrahydropyrido[2,3-e][1,4]diazepin-5-yl]acetic acid at 30 mg/kg, po. In kind it is ADME, organism-based. More on the design: dose 30 mg/kg, route oral. As to conditions: in vivo.
Series [20] concerns Mus musculus. Kind of series: AUC in mouse assessed as 2-[(5R)-4-[2-(3-Hydroxyphenyl)acetyl]-8-(trifluoromethyl)-1,2,3,5-tetrahydropyrido[2,3-e][1,4]diazepin-5-yl]acetic acid at 30 mg/kg, po. In kind it is ADME, organism-based, Plasma. Also on record: dose 30 mg/kg, route oral. The settings on record: in vivo.
The test system of series [21] is Mus musculus. Briefly: Half life in mouse assessed as 2-[(5R)-4-[2-(3-Hydroxyphenyl)acetyl]-8-(trifluoromethyl)-1,2,3,5-tetrahydropyrido[2,3-e][1,4]diazepin-5-yl]acetic acid at 30 mg/kg, po. More on the design: dose 30 mg/kg, route oral. As to conditions: in vivo. The format is ADME, organism-based.

We go through 13 compounds from ChEMBL document CHEMBL3352776, “Synthesis and biological evaluation of novel chiral diazepine derivatives as bombesin receptor subtype-3 (BRS-3) agonists incorporating an antedrug approach” (Bioorg Med Chem, 2015).

≈ marks a conversion by molar mass, not a printed value.

Take `CC(C)(C)COC(=O)c1cccc(CC(=O)N2CCNc3nc(C(F)(F)F)ccc3[C@H]2CC(=O)O)c1`: the values for the concentration giving a half-maximal response (EC50) in [1] and in series [2] were 5.6 nM and 8.1 nM, respectively. Moreover, the Cmax was found to be 12.7 nM in series [3] and 197 nM in [4]. Besides, in series [5], the Ratio amounted to 0.0643.

As to `CC(C)CC(=O)Oc1cccc(CC(=O)N2CCNc3nc(C(F)(F)F)ccc3[C@H]2CC(=O)O)c1`, the half-maximal effective concentration (EC50) in series [1] amounted to 12 nM; in [2], 43 nM. The highest concentration (Cmax) in series [6] was determined as 1260 nM. The Ratio in series [7] came out at 0. Also, the solubility in series [8] stood at 900 µg/mL (≈ 1820 µM). This compound returned a fraction unbound in [9] of 0.108. In addition, in series [10], the AUC result was “BLD”. For the same compound, in [11], the t1/2 entry was “BLD”. Further, the inhibition result in series [12] was “Dose-dependent effect”. Besides, in [13], the inhibition in vivo at 30 mg/kg is 30%. For the same compound, the Activity result in [14] and in series [15] was “Non-toxic” in each case.

`O=C(O)C[C@@H]1c2ccc(C(F)(F)F)nc2NCCN1C(=O)Cc1cccc(C(=O)O)c1`: the EC50 in [1] and in series [2] was more than 10000 nM in each case.

For `CC(C)COc1cccc(CC(=O)N2CCNc3nc(C(F)(F)F)ccc3[C@H]2CC(=O)O)c1`, the Activity result in [14] and in series [15] was “Toxic” in each case.

On to `CC(C)OC(=O)c1cccc(CC(=O)N2CCNc3nc(C(F)(F)F)ccc3[C@H]2CC(=O)O)c1`, for which the EC50 was 40 nM in series [1] and 45 nM in series [2]. Further, the peak concentration (Cmax) stood at 1240 nM in [3] and 918 nM in series [4]. In addition, the Ratio in series [5] is listed as 1.35.

With `CC(C)COC(=O)c1cccc(CC(=O)N2CCNc3nc(C(F)(F)F)ccc3[C@H]2CC(=O)O)c1`, the EC50 in [1] came to 4.2 nM; in series [2], 5.4 nM. In addition, the values for the Cmax in [3] and in [4] were 30.8 nM and 2120 nM, respectively. For the same compound, the Ratio in [5] is 0.0145.

Turning to `CCCCC(=O)Oc1cccc(CC(=O)N2CCNc3nc(C(F)(F)F)ccc3[C@H]2CC(=O)O)c1`, the EC50 in series [1] worked out at 19 nM; in series [2], 35 nM. Moreover, the Cmax came to 28.5 nM in series [3] and 1630 nM in series [6]. In addition, the Ratio in [7] was 0.0175.

Consider `CC(C)(C)CC(=O)Oc1cccc(CC(=O)N2CCNc3nc(C(F)(F)F)ccc3[C@H]2CC(=O)O)c1`, for which the EC50 in [1] was found to be 8.7 nM; in series [2], 20 nM. Moreover, the highest concentration (Cmax) in series [3] stood at 5.8 nM; in series [6], 32.5 nM. Further, in series [7], the Ratio was determined as 0.179.

For `CC(C)C(=O)Oc1cccc(CC(=O)N2CCNc3nc(C(F)(F)F)ccc3[C@H]2CC(=O)O)c1`, the EC50 in series [1] worked out at 68 nM; in series [2], 282 nM. For the same compound, the Cmax in series [6] is 680 nM. In addition, the Ratio in [7] is reported as 0.

Turning to `CCCCOC(=O)c1cccc(CC(=O)N2CCNc3nc(C(F)(F)F)ccc3[C@H]2CC(=O)O)c1`, the 50% effective concentration (EC50) was 4 nM in [1] and 5.6 nM in [2]. Moreover, the Cmax amounted to 28.5 nM in series [3] and 1630 nM in [4]. Also, the Ratio in series [5] worked out at 0.0175.

In the case of `O=C(O)C[C@@H]1c2ccc(C(F)(F)F)nc2NCCN1C(=O)Cc1cccc(OC(=O)CC2CC2)c1`, the figures for the 50% effective concentration (EC50) in series [1] and in series [2] were 42 nM and 81 nM, respectively. Besides, the highest concentration (Cmax) in [6] amounted to 607 nM. In addition, the Ratio in [7] turned out to be 0.

Take `O=C(O)C[C@@H]1c2ccc(C(F)(F)F)nc2NCCN1C(=O)Cc1cccc(C(=O)OCC2CC2)c1`: the 50% effective concentration (EC50) in [1] is 3.4 nM; in series [2], 3.7 nM. Also, the Cmax was 39.3 nM in series [3] and 300 nM in series [4]. Moreover, the Ratio in series [5] is 0.131.

For the compound `O=C(O)C[C@@H]1c2ccc(C(F)(F)F)nc2NCCN1C(=O)Cc1cccc(O)c1`, the EC50 in [1] and in series [2] was more than 10000 nM throughout. Besides, the highest level in series [3] (Cmax) was 40 nM. Moreover, the solubility in series [8] turned out to be 780 µg/mL (≈ 1910 µM). In series [9], the fraction unbound was more than 0.3. Besides, the time of peak concentration (Tmax) in [16] and in [19] was 15 min throughout. For the same compound, the AUC in [17] and in [20] was 1230 ng·h/mL in each case. The half-life in series [18] worked out at 15 min. The t1/2 in [21] was determined as 15 min.
